Assay results from ChEMBL document CHEMBL1165862, “Synthesis and pharmacological evaluation of novel 5-substituted-1-(phenylsulfonyl)-2-methylbenzimidazole derivatives as anti-inflammatory and analgesic agents” (Eur J Med Chem, 2010).

How the values were obtained:
[1] = test system: Rattus norvegicus; assay: Antiinflammatory activity in Sprague-Dawley rat assessed as reduction of carrageenan-induced paw edema at 200 mg/kg, po administered 30 mins before carrageenan challenge measured after 1 hr by mercury displacement method relative to control; assay type: functional; set-up: scale not given: the % may be the effect or the level left
Summary of the method: (§1)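 Rats (150–230 g; groups of six), paw edema induced with 1.0% carrageenan. Compounds given p.o. as suspensions in 2% sodium CMC 30 min before carrageenan, test compounds at 200 mg/kg and indomethacin standard at 50 mg/kg; 2% CMC served as control. Paw volume measured by mercury-displacement plethysmography. Mean ± SEM of six animals.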

[2] = test system: Mus musculus; assay: Analgesic activity in albino mouse assessed as protection against acetic acid-induced writhing at 100 mg/kg, po administered 30 mins prior to acetic acid challenge measured after 15 mins; assay type: functional
Summary of the method: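 Albino mice of either sex, 20–25 g, groups of six. Dosed orally as suspension in 2% CMC 30 min before i.p. acetic acid (0.6% v/v in distilled water, 1 mL/kg); controls given 2% CMC alone, standard acetyl salicylic acid. Writhes per animal counted for 15 min; activity expressed as percentage protection. Mean ± SEM, n = 6.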

[3] = test system: Rattus norvegicus; assay: Gastrointestinal toxicity in Sprague-Dawley rat assessed as lengths of longest diameters of lesions at 20 mg/kg, po after 6 hrs; assay type: organism-based; set-up: dose 20 mg/kg, route oral; details: in vivo
Summary of the method: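 SD rats of either sex (150–200 g), groups of six; dosed orally in 0.1% Tween 80, vehicle as control. Stomachs taken 6 h later, ligated and stored overnight in 2% v/v formol saline. Next day opened along greater curvature, washed in warm water and viewed under 3-fold magnifier. Longest lesion diameters summed per animal as total lesion score (mm); group mean ± SEM.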

[4] = test system: Rattus norvegicus; assay: Antiinflammatory activity in Sprague-Dawley rat assessed as reduction of carrageenan-induced paw edema at 50 mg/kg, po administered 30 mins before carrageenan challenge measured after 1 hr by mercury displacement method relative to control; assay type: functional; set-up: scale not given: the % may be the effect or the level left; summary of the method: as §1

Structure (SMILES)	Activity [1] [%]	Activity [2] [%]	Activity [3] [mm]	Activity [4] [%]
Cc1nc2cc(NCc3ccccc3Cl)ccc2n1S(=O)(=O)c1ccccc1	8.6	–	–	–
Cc1nc2cc(Nc3ccc(N)cc3)ccc2n1S(=O)(=O)c1ccccc1	39.7	56.9	16	–
CCNc1ccc2c(c1)nc(C)n2S(=O)(=O)c1ccccc1	7.2	–	–	–
CCCCNc1ccc2c(c1)nc(C)n2S(=O)(=O)c1ccccc1	7.9	–	–	–
Cc1nc2cc(Nc3ccc([N+](=O)[O-])cc3)ccc2n1S(=O)(=O)c1ccccc1	10.6	–	–	–
Cc1nc2cc(NCc3ccc([N+](=O)[O-])cc3)ccc2n1S(=O)(=O)c1ccccc1	10.8	–	–	–
CCCNc1ccc2c(c1)nc(C)n2S(=O)(=O)c1ccccc1	7.7	–	–	–
Cc1nc2cc(Nc3ccccc3N)ccc2n1S(=O)(=O)c1ccccc1	37	55.3	14	–
Cc1nc2cc(Nc3ccccc3[N+](=O)[O-])ccc2n1S(=O)(=O)c1ccccc1	10.2	–	–	–
Cc1nc2cc(NCc3ccc(Cl)cc3)ccc2n1S(=O)(=O)c1ccccc1	9.2	–	–	–
Cc1nc2cc(NCc3ccc(N)cc3)ccc2n1S(=O)(=O)c1ccccc1	33.7	–	15	–
CNc1ccc2c(c1)nc(C)n2S(=O)(=O)c1ccccc1	6.7	–	–	–
CC(=O)Oc1ccccc1C(=O)O [ASPIRIN]	–	57.8	–	–
COc1ccc2c(c1)c(CC(=O)O)c(C)n2C(=O)c1ccc(Cl)cc1 [INDOMETHACIN]	–	–	26	43.4
